Beta apoptosis: beta cell apoptosis inhibition | INS-1E cytokine-induced death, ATP luminescence, 48 h; percent of positive-control rescue, neutral wells zero | AID 435005 | 300,000 tested, 0.8% active | protection from apoptosis, % (no concentration beside the values);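 active = Every replicate reaches about 75%, or at least half do and their mean reaches it too, limit read from the data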;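 also: higher means more ATP so stronger rescue from cytokine killing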
Mdm2-MdmX inh: disrupts the human Mdm2-MdmX interaction | inhibition, % at 8 µM | O15151+Q00987 | SaOS-2 split-luciferase Mdm2/MdmX complementation, luminescence | 330,000 tested, 3% active;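 active = inhibition of at least 50% at 8 µM in the primary screen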
Target sequence (O15151 whole entry, looked up): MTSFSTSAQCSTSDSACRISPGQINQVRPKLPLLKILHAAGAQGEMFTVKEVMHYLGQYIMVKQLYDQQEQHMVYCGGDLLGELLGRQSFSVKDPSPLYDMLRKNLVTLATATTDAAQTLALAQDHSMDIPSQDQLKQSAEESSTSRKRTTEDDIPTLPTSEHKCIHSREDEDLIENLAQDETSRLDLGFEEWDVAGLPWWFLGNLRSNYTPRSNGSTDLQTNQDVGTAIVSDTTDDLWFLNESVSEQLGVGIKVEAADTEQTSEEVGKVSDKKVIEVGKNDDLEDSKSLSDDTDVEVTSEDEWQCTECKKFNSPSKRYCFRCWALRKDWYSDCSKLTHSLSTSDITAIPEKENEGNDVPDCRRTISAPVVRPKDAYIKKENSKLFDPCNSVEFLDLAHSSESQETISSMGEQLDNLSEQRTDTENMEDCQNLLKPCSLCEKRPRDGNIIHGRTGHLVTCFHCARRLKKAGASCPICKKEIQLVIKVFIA
Target sequence (Q00987 whole entry, looked up): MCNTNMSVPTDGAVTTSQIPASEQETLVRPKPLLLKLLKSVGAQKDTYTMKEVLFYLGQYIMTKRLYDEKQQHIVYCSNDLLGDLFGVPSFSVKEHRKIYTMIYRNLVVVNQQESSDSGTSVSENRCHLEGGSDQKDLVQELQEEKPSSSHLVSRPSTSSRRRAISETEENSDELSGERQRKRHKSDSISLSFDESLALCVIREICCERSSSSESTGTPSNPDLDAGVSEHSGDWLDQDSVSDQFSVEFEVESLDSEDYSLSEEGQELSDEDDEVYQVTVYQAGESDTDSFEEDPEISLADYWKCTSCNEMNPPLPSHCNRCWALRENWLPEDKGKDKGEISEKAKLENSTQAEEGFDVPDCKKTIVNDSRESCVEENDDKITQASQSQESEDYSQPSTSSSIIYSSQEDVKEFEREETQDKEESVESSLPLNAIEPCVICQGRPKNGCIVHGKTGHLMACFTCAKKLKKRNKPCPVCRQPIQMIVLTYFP
NALP3 yeast inh: inhibitors of NALP3 inflammasome in yeast. 330,000 tested, 0.39% active. Yeast reconstituted NLRP3/ASC/caspase-1, beta-gal luminescence, 24 h. inhibition, % at 10 µM;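 active = inhibition of 50% or more; inactive = inhibition below 50%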
CSC inhib: cancer stem cell inhibition. cancer stem cell-like cells viability, luminescence. inhibition, % at 7.5 µM. 300,000 tested, 1.1% active. AID 2717; in the data active = inhibition above about 75%; tested in HMLE shEcad cells
Calb FLC: C. albicans growth modulation with fluconazole; C. albicans CaCi-2 (fluconazole-resistant clinical isolate) + fluconazole, Alamar Blue growth, 48 h; growth inhibition, % (test concentration not listed); 300,000 tested, 0.57% active;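 active = growth inhibition above about 58% in most replicates, limit read from the data, passing the limit was not always enough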;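 also: all wells also contain fluconazole at 8 µg/ml as a sub-toxic cotreatment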
T cruzi repl: blocks replication of Trypanosoma cruzi; T. cruzi beta-gal in NIH3T3, luminescence, 90 h; inhibition, % (test concentration not listed); 300,000 tested, 1.4% active;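 active = mean inhibition across valid replicates above about 55%, limit read from the data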;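 also: signal also drops with host cell toxicity which is not excluded here; higher percent means less beta-gal luminescence so fewer parasites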
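Assay system: NIH/3T3 fibroblasts plus reporter T. cruzi. Amount: NIH/3T3 cells, 5,000 per well. Buffer or medium: DMEM, 2% fetal bovine serum. Doses: compound pinned at 50 nL/well, DMSO. Schedule: ≥90 h infection period, 3 h prior cell attachment. Signal: luminescent β-galactosidase signal after 60 min lysis. Read-out: parasite load inhibition, %.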
Mdm2 MdmX conf: human Mdm2/MdmX binding inhibition, confirmed; shares compounds with Mdm2-MdmX inh; luminescent assay; inhibition, % at 8 µM; 10,000 tested, 55% active; AID 489028; in the data active = inhibition above about 40%
Full FLuc ctr: full-length luciferase inhibition in Mdm2/MdmX counter-screen | AID 504607 | SaOS-2 full-length luciferase counterscreen, luminescence | inhibition, % at 8 µM | 6,200 tested, 77% active | shares compounds with Mdm2-MdmX inh;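 active = mean inhibition at 8 µM reaching about 37%, which flags the compound as non-specific, limit read from the data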;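 also: p53-null SaOS-2 cells with luciferase driven by a doxycycline-inducible promoter; compound on cells about two nights before reading with doxycycline added after day one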
Numbers stand for hits; 0 = inactive; - = not tested or not shown. Rows were chosen to be rich in hits. Some 5.3% of all compounds tested hit in one or more screens of this group.

SMILES	Beta apoptosis	Mdm2-MdmX inh	NALP3 yeast inh	CSC inhib	Calb FLC	T cruzi repl	Mdm2 MdmX conf	others
Cc1ccc(S(=O)(=O)c2cc3cc(Br)ccc3oc2=O)cc1	0	0	0	0	0	0	-
c1cc2c(cc1C1CCCCC1)c1c3n2CCN=C3CCC1	0	52.6	0	0	0	71.0	0
CCOC(=O)c1nnc(-c2ccc(C)cc2)nc1Oc1ccccc1Cl	0	51	0	-	0	0	0
CCN(C[C@H]1N[C@@](Cc2ccccc2)(C(=O)OC)[C@H]2C(=O)N(Cc3ccccc3)C(=O)[C@@H]12)C(=O)Nc1ccc(C)cc1	-	54	0	-	-	-	51	Full FLuc ctr=74
CNC(=O)c1nc(C)c(C2(C)CC(c3cccc([N+](=O)[O-])c3)=NO2)s1 (centres undefined)	0	53	0	0	0	0	43	Full FLuc ctr=57
COc1cc2c(cc1NC(=S)NC(=O)/C=C/c1ccco1)oc1ccccc12	0	50.4	0	0	0	0	0
CCC1CSC(Nc2ccc(C(=O)/C=C/c3ccc(Oc4ccccc4)cc3)cc2)=N1 (centres undefined)	0	55	0	0	0	0	0
OCCN=C1CCCc2c1[nH]c1ccc(Cl)cc21	0	0	0	0	0	0	-
CC(C)N(C(=O)[C@H]1CC(CC(=O)NCC23CC4CC(CC(C4)C2)C3)C(=O)N2CCc3c([nH]c4ccccc34)[C@]12C)C(C)C (some centres undefined)	-	59.1	0	-	-	-	0
CCN(CC(=O)Nc1ccc(NC(C)=O)cc1)C(=O)c1ccccc1Sc1ccccc1C#N	0	0	0	0	-	-	-
O=C(N/C(=C/c1ccc(Br)cc1)C(=O)N1CCOCC1)c1cccs1	0	0	0	0	0	0	-
O=C(NC1CCN(Cc2ccc(Cl)cc2)CC1)c1cn(-c2ccccc2)nc1-c1cccnc1	0	53	0	0	-	-	0
O=C(Nc1cccc([N+](=O)[O-])c1)c1ccc2ccccc2c1O	0	77	0	0	0	0	0
COc1ccc(NC(=O)Cn2ncn3nc(-c4ccc(OC)cc4)cc3c2=O)cc1	0	80	0	0	0	0	0	Full FLuc ctr=90
CC(C)C[C@H](NC(=O)c1[nH]cnc1C(=O)N[C@H](C)c1ccccc1)C(=O)OC(C)(C)C	0	0	0	0	0	0	-
CC(=O)Nc1nc(-c2ccc3c(c2)CCN3C(=O)C2CC2)c(C)s1	0	95	0	-	0	0	93	Full FLuc ctr=51
CN1C(=O)N(C)C2(c3ccccc3)NNC(N)=NC12c1ccccc1 (centres undefined)	0	0	0	0	0	0	-
CCC(=O)/C=C1/Sc2ccccc2N1CC	0	0	0	0	0	0	-
COc1ccc(Cn2cc3c(-c4ccc(F)cc4)nnc-3c3cc(OC)c(OC)cc32)cc1	100	100	0	0	-	-	96	Full FLuc ctr=68
CC/C(=N\NC(=O)COc1ccc(Br)cc1)c1ccc(OC)c(OC)c1	0	0	0	0	0	0	-
O=C(COc1cccnc1[N+](=O)[O-])N1CCN(S(=O)(=O)c2ccc3ccccc3c2)CC1	0	0	0	0	0	0	-
O=C(CNS(=O)(=O)c1ccccc1)NCC(=O)OCc1ccc(Cl)cc1	0	0	0	0	0	0	-
CC1CCCC(NC(=O)CSc2ccc(F)cc2)C1C (centres undefined)	0	0	0	0	0	0	-
CC[N+](C)(CC)CCOC(=O)C(O)(c1ccccc1)C1CCCCC1 (centres undefined)	0	0	0	0	-	0	-
Cc1ccc(CNC(=O)CSc2nnc3c(n2)[nH]c2ccccc23)cc1	0	0	0	0	0	0	-
SMILES	Beta apoptosis	Mdm2-MdmX inh	NALP3 yeast inh	CSC inhib	Calb FLC	T cruzi repl	Mdm2 MdmX conf	others
Cc1ccc2c(c1)C1CN(C)CCC1N2S(=O)(=O)c1cccc(C(F)(F)F)c1 (centres undefined)	0	0	0	0	-	-	-
O=C1/C(=C/c2ccccc2Cl)SC(=S)N1CCCC(=O)N(CCO)c1ccccc1	-	97.8	0	0	0	0	0
CCOC(=O)CC1Sc2ccccc2NC1=S (centres undefined)	0	0	0	0	0	0	-
COc1ccc(NC(=O)NCCCCc2ccccc2)c(OC)c1	0	58	0	0	0	0	0
COc1ccc(S(=O)(=O)Nc2nncs2)cc1	0	0	0	0	0	0	-
O=C(Nc1ccc2c(c1)C(=O)N(c1ccccc1)C2=O)c1cccs1	0	50	0	0	0	0	0
Cc1ccc(NS(=O)(=O)c2cccc3cccnc23)cc1Cl	0	0	0	0	0	0	-
CC(C)C[C@H](NC(=O)c1nc[nH]c1C(=O)N[C@@H](CC(C)C)C(=O)OC(C)(C)C)C(=O)OC(C)(C)C	0	80	0	0	0	0	0
C=CC(=O)Nc1ccc(Br)cc1	0	0	0	0	0	0	-
COc1ccc(-n2c(SCC(C)=O)nc3sc(C)c(C)c3c2=O)cc1	0	0	0	0	0	0	-
COc1cc(CNc2ccc(O)cc2)cc(Br)c1OCc1ccccc1F	0	0	0	0	0	0	-
COc1ccc(S(=O)(=O)N2c3ccccc3OCC2c2ccccc2)cc1 (centres undefined)	0	51.4	0	0	0	0	71.8	Full FLuc ctr=47.7
CCNc1nc(SCCOc2ccc(C)cc2)nc(N(C)C)n1	0	0	0	0	0	0	-
COc1ccc(NC(=O)c2c(-c3ccccc3Cl)noc2C)c(OC)c1	-	0	0	-	0	0	-
COc1ccccc1NS(=O)(=O)c1ccc(S(=O)(=O)N2CCOCC2)cc1	0	0	0	0	0	0	-
CCc1ccc(-c2cc(C(=O)O)c3ccccc3n2)s1	0	0	0	0	0	0	-
COc1ccccc1NC(=O)c1ccc2nc(C)sc2c1	0	0	0	0	0	0	-
CC(=O)NC1=NN(C(C)=O)C(C)(c2ccco2)S1 (centres undefined)	0	0	0	0	0	0	-
CN(C)c1ccc(/C=N/NC(=O)c2ccc(NC(=O)c3ccccc3)cc2)cc1	0	56.8	0	0	0	0	0
COCCNC(=O)C(=O)Nc1ccc2c(c1)N(S(=O)(=O)c1cccs1)CCC2	0	55.6	0	-	0	0	72.2	Full FLuc ctr=63.9
Oc1ccccc1-c1cc(-c2cccc(F)c2)n[nH]1	0	0	0	0	0	0	-
COCCN(C(=O)C1CCCO1)c1c(N)n(CC(C)C)c(=O)[nH]c1=O (centres undefined)	0	0	0	0	-	-	-
O=C(c1ccccc1)c1nc[nH]c1C(=O)Nc1ccccc1	0	50.2	0	0	0	0	0	Full FLuc ctr=64.8

Screening results (PubChem BioAssay)
